These results are taken from article PMC12011195 (ACS chemical biology, 2024).

In test [1] the test system is FXN mRNA in GM15850 cells. Description: Co-treatment of SynGRs with BET-binding ligands, FXN mRNA in GM15850 cells. In kind it is cell-based, human. As to conditions: SynGR1 1 h, then ligand 0.5 μM for 23 h. In a few lines: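 Patient-derived GM15850 lymphoblasts in RPMI with 15% FBS; compounds dissolved in DMSO. Test compound (1 mM stock, increasing concentrations) added for 1 h, then pan-BET, BD1- or BD2-selective BET ligand at 0.5 μM for 23 h. RNA purified with DNase treatment; cDNA from 400 ng RNA; SYBR qPCR on 100 ng cDNA with FXN and TBP primers; normalised to 0.1% DMSO control.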

Test [2] deals with FXN expression in patient-derived cells. As to conditions: wide array of patient-derived cells; cited from earlier work.

In the case of `COCc1nc2cnc3cc(-c4c(C)noc4C)c(OC[C@H]4CCNC4)cc3c2n1[C@H](C)c1ccccc1` [GSK778], the “effect of co-treatment with BET ligand on FXN expression activity of SynGR1” value in test [1] is given as “further stimulated the activity”.

With `Cc1sc2c(c1C)C(c1ccc(Cl)cc1)=N[C@@H](CC(=O)NCCOCCOCCOCCOCCOCCOCCC(=O)NCCCN(C)CCCNC(=O)CCNC(=O)c1nc(NC(=O)CCNC(=O)c3cc(NC(=O)c4nc(NC(=O)CCNC(=O)c5cc(NC(=O)c6nccn6C)cn5C)cn4C)cn3C)cn1C)c1nnc(C)n1-2` [SynGR1], the FXN protein levels entry in test [2] is listed as “restoring FXN protein levels”.
